Active and inactive are the calls of the source. Unless noted, no cut-off for these calls is given here.
Tests used:
Helicoverpa zea = assay: Insecticidal activity against second-instar larval stage of Helicoverpa zea (corn earworm) fed with artificial diet containing compound assessed as mortality after 5 days by diet-based secondary assay; format: functional, organism-based
Summary of the method: (§1)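 Follow-up for primary-screen hits (>67% mortality): 128-well diet trays, 1 mL diet containing selected dosages, second-instar larvae. Wells covered with clear plastic, eight wells per treatment, percent mortality averaged over eight wells at 5 days. Approximate LC50 estimated by probit analysis.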

Spodoptera exigua [1] = assay: Insecticidal activity against larvae of Spodoptera exigua fed with artificial diet containing compound assessed as mortality after 6 days by high-throughput screening assay; format: functional; set-up: concentration or dose not given beside the values
Summary of the method: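 Artificial diet (100 μl/well, 96-well) pretreated with 12 μg compound in 30 μl DMSO-acetone-water (2:1:7), dried several hours, then seeded with eggs. Plates covered, kept in dark at 29°C, mortality recorded 6 days post-treatment. Six replicates per treatment.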

Spodoptera exigua [2] = assay: Insecticidal activity against second-instar larval stage of Spodoptera exigua fed with artificial diet containing compound assessed as mortality after 5 days by diet-based secondary assay; format: functional; summary of the method: as §1
Aedes aegypti = assay: Insecticidal activity against larvae of Aedes aegypti assessed as mortality after 3 days by high-throughput screening assay; format: functional, organism-based
Summary of the method: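 One-day-old larvae placed in 96-well plates pre-treated with 6 μg/well, applied in 15 μl DMSO-acetone-water (1:1:8) and dried. Plates lidded, held at room temperature, mortality graded 3 days post-treatment. Six replicates per treatment.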

Spodoptera exigua [3] = assay: Insecticidal activity against second-instar larval stage of Spodoptera exigua fed with artificial diet containing compound assessed as mortality at 50 ug/cm2 after 5 days by diet-based secondary assay; format: functional; conditions: 120 h
Summary of the method: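 Second-instar larvae on 128-well trays with 1 mL diet dosed at 50 μg/cm2, eight wells per treatment under clear plastic. Percent mortality averaged over the eight wells, scored 5 days after assay start; tested only on primary-screen hits (>67% mortality).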

Row | SMILES | mortality (Helicoverpa zea) | mortality (Spodoptera exigua [1]) [%] | LC50 (Spodoptera exigua [2]) [microg/cm2] | mortality (Aedes aegypti) | mortality at 50 µg/cm2 (Spodoptera exigua [3]) [%]
1 | COCCNC(=O)c1onc(CS(=O)(=O)c2ccccc2)c1C(=O)NCCOC | inactive | 83 | 19 | inactive | 75
2 | CC(C)NC(=O)c1onc(CS(=O)(=O)c2ccccc2)c1C(=O)NC(C)C | inactive | 100 | – | inactive | 0
3 | CCCNC(=O)c1onc(CS(=O)(=O)c2ccc(Cl)cc2)c1C(=O)NCCC | inactive | 83 | – | inactive | 0
4 | CCCCNC(=O)c1onc(CS(=O)(=O)c2ccc(Cl)cc2)c1C(=O)NCCCC | inactive | 100 | – | inactive | 0
5 | C=CCNC(=O)c1onc(CS(=O)(=O)c2ccc(Cl)cc2)c1C(=O)NCC=C | inactive | 100 | – | inactive | 0
6 | CCCCNC(=O)c1c(CSc2ccccc2)noc1C(=O)NCc1ccccc1 | inactive | 100 | – | inactive | 0
7 | CCCCNC(=O)c1onc(CS(=O)(=O)c2ccccc2)c1C(=O)NCCCC | inactive | 100 | 30 | inactive | 75
8 | COCCNC(=O)c1c(CS(=O)(=O)c2ccc(Cl)cc2)noc1C(=O)NCc1ccccc1 | inactive | 100 | – | inactive | 0
9 | CC(C)NC(=O)c1c(CSc2ccccc2)noc1C(=O)NCc1ccccc1 | inactive | 83 | – | inactive | 0
10 | COCCNC(=O)c1onc(CSc2ccc(Cl)cc2)c1C(=O)NCCOC | inactive | 83 | – | inactive | 0
11 | C=CCNC(=O)c1onc(CS(=O)(=O)c2ccccc2)c1C(=O)NCC=C | inactive | 100 | – | inactive | 0
12 | COCCNC(=O)c1onc(CSc2ccccc2)c1C(=O)NCCOC | inactive | 83 | – | inactive | 0
13 | CCCNC(=O)c1c(CSc2ccc(Cl)cc2)noc1C(=O)NCc1ccccc1 | inactive | 100 | – | inactive | 0
14 | CC(C)NC(=O)c1c(CSc2ccc(Cl)cc2)noc1C(=O)NCc1ccccc1 | inactive | 100 | – | inactive | 0
15 | Cc1cc(C)cc(SCc2noc(C(=O)NCc3ccccc3)c2C(=O)NCc2ccccc2)c1 | inactive | 83 | – | inactive | 0
16 | C=CCNC(=O)c1c(CS(=O)(=O)c2ccc(Cl)cc2)noc1C(=O)NCc1ccccc1 | inactive | 100 | – | inactive | 38
17 | CC(C)NC(=O)c1onc(CSc2ccc(Cl)cc2)c1C(=O)NC(C)C | inactive | 83 | – | inactive | 0
18 | CCCNC(=O)c1c(CS(=O)(=O)c2ccccc2)noc1C(=O)NCc1ccccc1 | inactive | 100 | – | inactive | 0
19 | C=CCNC(=O)c1c(CSc2ccc(Cl)cc2)noc1C(=O)NCc1ccccc1 | inactive | 83 | – | inactive | 0
20 | CC(C)CCNC(=O)c1onc(CSc2ccc(Cl)cc2)c1C(=O)NCCC(C)C | inactive | 100 | – | inactive | 0
21 | CC(C)NC(=O)c1onc(CS(=O)(=O)c2ccc(Cl)cc2)c1C(=O)NC(C)C | inactive | 97 | – | inactive | 0
22 | COCCNC(=O)c1onc(CS(=O)(=O)c2ccc(Cl)cc2)c1C(=O)NCCOC | inactive | 100 | – | inactive | 0
23 | CCCNC(=O)c1onc(CS(=O)(=O)c2ccccc2)c1C(=O)NCCC | inactive | 100 | – | inactive | 0
24 | CCCNC(=O)c1c(CSc2ccccc2)noc1C(=O)NCc1ccccc1 | inactive | 83 | – | inactive | 38
25 | CC[C@H]1CCC[C@H](O[C@H]2CC[C@H](N(C)C)[C@@H](C)O2)[C@@H](C)C(=O)C2=C[C@@H]3[C@@H](C=C(C)[C@@H]4C[C@@H](O[C@@H]5O[C@@H](C)[C@H](OC)[C@@H](OC)[C@H]5OC)C[C@@H]34)[C@@H]2CC(=O)O1.CC[C@H]1CCC[C@H](O[C@H]2CC[C@H](N(C)C)[C@@H](C)O2)[C@@H](C)C(=O)C2=C[C@@H]3[C@@H](C=C[C@@H]4C[C@@H](O[C@@H]5O[C@@H](C)[C@H](OC)[C@@H](OC)[C@H]5OC)C[C@@H]34)[C@@H]2CC(=O)O1 | – | – | 0.06 | – | –
26 | CC(C)CCNC(=O)c1onc(CSc2ccc(F)cc2)c1C(=O)NCCC(C)C | inactive | 100 | – | inactive | 38

Source: ChEMBL document CHEMBL3046721, “3-(Arylthiomethyl)isoxazole-4,5-dicarboxamides: chemoselective nucleophilic chemistry and insecticidal activity” (2009)
